Read-outs that look alike come from different tables or passages of the source.
Key:
[1] = target: T1, σ1R (Cavia porcellus, UniProt Q60492); assay: σ1R radioligand binding with [3H]; set-up: species or system guinea pig; details: for Ki σ2R /Ki σ1R: selectivity ratio σ2R over σ1R
How it was run: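 Membranes from frozen whole guinea pig brain. Each tube held 3 nmol/L [3H](+)-pentazocine (28 Ci/mmol) and 8.0 mg tissue.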

[2] = In vitro microsomal stability in RLMs; assay type: in vitro ADME, rat; details: for microsomal CLint at 1 μM: rat, rat liver microsomes, pH 7.4
How it was run: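 Test compound at 1 μM (spiked from 200 μM stock) in 50 mM phosphate buffer pH 7.4 with 1 mg protein/mL rat liver microsomes and 3 mM MgCl2. Mixture pre-incubated 5 min at 37 ± 0.5 °C, then started with NADPH (1 mM final) and shaken for 30 min. Aliquots taken at 0, 5, 10, 15, 20 and 30 min, quenched in ice-cold acetonitrile with internal standard, filtered and analysed by LC-MS/MS. Controls: verapamil (positive) and no-NADPH mixture (negative).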

[3] = target: σ2R; details: read-out: Ki (nM ± SEM) σ2R; ref Yous et al. 2005; cited from earlier work
[4] = target: T1, σ1R; details: selectivity ratio; ref Yous et al. 2005; cited from earlier work
[5] = Metabolic soft spot identification of 12 in RLMs; assay type: in vitro ADME, rat; details: RLMs with NADPH
How it was run: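 Test compound at 10 μM in 50 mM phosphate buffer pH 7.4 with 1 mg protein/mL rat liver microsomes, pre-incubated 5 min at 37 ± 0.5 °C with shaking. Reaction started with NADPH (1 mM final). Samples taken at 0 min (control) and 10 min, mixed with an equal volume of ice-cold acetonitrile, vortexed 2 min and centrifuged at 10,000 g for 5 min. Supernatant analysed by LC-HRMS on a QToF.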

T1 sequence (Q60492 whole entry): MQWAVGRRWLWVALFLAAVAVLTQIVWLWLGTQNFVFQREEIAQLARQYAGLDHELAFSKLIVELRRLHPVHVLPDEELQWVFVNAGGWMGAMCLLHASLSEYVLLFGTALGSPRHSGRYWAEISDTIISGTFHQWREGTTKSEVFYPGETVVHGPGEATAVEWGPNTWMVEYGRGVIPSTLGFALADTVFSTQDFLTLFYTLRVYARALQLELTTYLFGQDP

Row | SMILES | Ki [1] [nM] | Ki σ2R /Ki σ1R [1] | microsomal CLint at 1 μM [2] [µL/min/mg] | t1/2 (in vitro hepatic microsomal half-life) ([2]; RLMs 1 mg protein/mL, 1 μM compound, NADPH, 37 °C) [min] | remaining unmodified at the end of 10 min incubation [5] | Ki [3] [nM] | Ki σ2R /Ki σ1R [4]
1 | CN(CCn1c(=O)sc2ccccc21)C12CC3CC(CC(C3)C1)C2 [Compound 10, 3-{2-[(Adamantan-1-yl)(methyl)amino]ethyl}benzo[d]thiazol-2(3H)-one] | 12.9 ± 1.8 | 6.6 | 650 | – | – | – | –
2 | CCC(=O)c1ccc2c(c1)sc(=O)n2CCNC12CC3CC(CC(C3)C1)C2 [Compound 8, 3-{2-[(Adamantan-1-yl)amino]ethyl}−6-propionylbenzo[d]thiazol-2(3H)-one] | 11.2 ± 1.26 | 6.3 | 160 | – | – | – | –
3 | CCCc1ccc2c(c1)sc(=O)n2CCNC12CC3CC(CC(C3)C1)C2 [Compound 9, 3-{2-[(Adamantan-1-yl)amino]ethyl}−6-propylbenzo[d]thiazol-2(3H)-one] | 11.2 ± 0.68 | 6.2 | 280 | – | – | – | –
4 | O=c1sc2ccccc2n1CCNC12CC3CC(CC(C3)C1)C2 [Compound 7, 3-{2-[(Adamantan-1-yl)amino]ethyl}benzo[d]thiazol-2(3H)-one] | 131 ± 9.94 | 0.5 | 460 | – | – | – | –

Further lines, with some results ahead:

Row | Ki [1] [nM] | Ki σ2R /Ki σ1R [1] | microsomal CLint at 1 μM [2] [µL/min/mg] | t1/2 (in vitro hepatic microsomal half-life) ([2]; RLMs 1 mg protein/mL, 1 μM compound, NADPH, 37 °C) [min] | remaining unmodified at the end of 10 min incubation [5] | SMILES | Ki [3] [nM] | Ki σ2R /Ki σ1R [4]
5 | 12.9 ± 1.84 | 8.7 | 560 | – | – | CCC(=O)c1ccc2c(c1)sc(=O)n2CCN(C)C12CC3CC(CC(C3)C1)C2 [Compound 11, 3-{2-[(Adamantan-1-yl)(methyl)amino]ethyl}−6-propionylbenzo[d]thiazol-2(3H)-one] | – | –
6 | – | – | 710 | 0.98 | – | CCCc1ccc2c(c1)sc(=O)n2CCN1CCCCCC1 [SN56, 3-[2-(azepan-1-yl)ethyl]-6-propylbenzo[d]thiazol-2(3H)-one, reference compound] | > 1000 | >1000
7 | 7.2 ± 0.88 | 61 | 370 | – | ca. 6% | CCCc1ccc2c(c1)sc(=O)n2CCN(C)C12CC3CC(CC(C3)C1)C2 [Compound 12, 3-{2-[(Adamantan-1-yl)(methyl)amino]ethyl}−6-propylbenzo[d]thiazol-2(3H)-one] | – | –

From publication PMC7880169 (Medicinal chemistry research : an international journal for …, 2020)
